Source: ChEMBL document CHEMBL2016546, “Synthesis, characterization, molecular docking and cytotoxic activity of novel plumbagin hydrazones against breast cancer cells” (Bioorg Med Chem Lett, 2012)
Activity calls are given as the source filed them. The calls are words filed in the database; no cut-off is given here.

Assays:
MCF7 = assay: Antiproliferative activity against ER-positive human MCF7 cells after 48 hrs by MTT assay; details: MCF7, 48 h
[1] = Partition coefficient, log P pf the compound; assay type: physicochemical; details: octanol/water
MDA-MB-468 = assay: Antiproliferative activity against ER-negative human MDA-MB-468 cells after 48 hrs by MTT assay; assay type: functional, cell-based; details: MDA-MB-468, 48 h
Method in brief: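 MDA-MB-468 cells plated at 3 × 10³/well in medium containing 10% fetal calf serum, penicillin (50 U/mL) and streptomycin, at 37 °C under 5% CO₂. DMSO-dissolved compounds were added 24 h post-seeding and exposure lasted 48 h. MTT (0.5 mg/mL) was applied for 2 h at 37 °C, then DMSO for 30 min at room temperature. Eight wells per treatment, at least three independent repeats.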

[2] = target: Transcription factor p65 (Homo sapiens) (UniProt Q04206); assay: Inhibition of NFkappaB p65 subunit expression in human MDA-MB-231 cells at 1.5 uM after 48 hrs by Western blot analysis; assay type: cell-based
Method in brief: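 MDA-MB-231 cells were exposed to compounds for 48 h, with a vehicle-treated control. NF-κB p65 subunit levels were detected by Western blot, using β-actin as the protein loading control.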

MDA-MB-231 = assay: Antiproliferative activity against ER-negative human MDA-MB-231 cells after 48 hrs by MTT assay; details: MDA-MB-231, 48 h

Transcription factor p65 (Homo sapiens), sequence (Q04206 whole entry): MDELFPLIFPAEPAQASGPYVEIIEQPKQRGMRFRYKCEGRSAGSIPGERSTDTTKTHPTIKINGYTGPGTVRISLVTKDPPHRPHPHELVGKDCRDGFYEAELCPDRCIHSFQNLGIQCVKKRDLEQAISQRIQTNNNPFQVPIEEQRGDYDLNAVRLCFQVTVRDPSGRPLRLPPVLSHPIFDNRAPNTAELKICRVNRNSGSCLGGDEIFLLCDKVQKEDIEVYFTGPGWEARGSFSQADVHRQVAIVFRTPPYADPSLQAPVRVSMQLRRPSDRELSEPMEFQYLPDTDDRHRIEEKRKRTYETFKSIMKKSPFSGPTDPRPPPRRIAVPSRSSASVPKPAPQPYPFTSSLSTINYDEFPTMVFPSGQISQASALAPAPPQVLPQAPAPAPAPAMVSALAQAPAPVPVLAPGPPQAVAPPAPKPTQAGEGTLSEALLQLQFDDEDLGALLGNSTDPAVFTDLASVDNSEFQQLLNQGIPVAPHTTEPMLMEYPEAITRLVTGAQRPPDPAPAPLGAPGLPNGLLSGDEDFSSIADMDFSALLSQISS

SMILES | IC50 (MCF7) | logP ([1]; read-out: logP) | IC50 (MDA-MB-468) | inhibition [2] | IC50 (MDA-MB-231) | logP [1]
CC1=C/C(=N\NC(=O)c2ccccc2O)c2c(O)cccc2C1=O | 5.3 µM | 4.17 | 2900 nM | Active | 3.8 µM | –
CC1=CC(=O)c2c(O)cccc2C1=O [PLUMBAGIN] | 5.5 µM | – | 2500 nM | Active | 3.5 µM | 0.89
CC1=C/C(=N\NC(=O)c2ccccc2)c2c(O)cccc2C1=O | 2.8 µM | 4 | 2000 nM | Active | 2.1 µM | –

Second part, led by results:

IC50 (MCF7) | logP ([1]; read-out: logP) | IC50 (MDA-MB-468) | inhibition [2] | IC50 (MDA-MB-231) | SMILES | logP [1]
2.7 µM | 3.13 | 1900 nM | Active | 1.9 µM | CC1=C/C(=N\NC(=O)c2cccnc2)c2c(O)cccc2C1=O | –
6.2 µM | 2.86 | 3300 nM | Active | 3.3 µM | CC1=C/C(=N\NC(=O)c2ccncc2)c2c(O)cccc2C1=O | –
